Test results: ChEMBL document CHEMBL1122431, “Carbocyclic analogues of 5-substituted uracil nucleosides: synthesis and antiviral activity” (1983)
In brackets after ≈: the same amount, converted by molar mass.

Columns and labels:
Type in all cases: functional
[1] = test system: Human alphaherpesvirus 1; test: Antiviral activity against herpes simplex virus(1) strain 377.
Outline: (§1)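 Inhibition of virus-induced cytopathogenic effect (CPE) in primary rabbit kidney cell cultures challenged with HSV-1 strain 377 or HSV-2 strain MS. HSV-2 testing followed the same procedure. Activity was scored as a virus rating (VR).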

[2] = test system: Human alphaherpesvirus 1; test: Minimum inhibitory concentration (MIC50) in Herpes simplex virus type-1 (HSV-1) using 377 strain. Experiment 3
Outline: (§2)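 Inhibition of virus-induced CPE in primary rabbit kidney cell cultures infected with HSV-1 strain 377 or HSV-2 strain MS. Potency was taken as the minimum inhibitory concentration (MIC50), in μg/mL, alongside the virus rating.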

[3] = test system: Human alphaherpesvirus 1; test: Antiviral activity against herpes simplex virus(1) strain 377, expressed as virus rating. Experiment 4; outline: as §1
[4] = test system: Human alphaherpesvirus 1; test: Minimum inhibitory concentration (MIC50) in Herpes simplex virus type-1 (HSV-1) using 377 strain. Experiment 4; outline: as §2
[5] = test system: Human alphaherpesvirus 2; test: Minimum inhibitory concentration (MIC50) in Herpes simplex virus type-2 (HSV-2) using MS strain. Experiment 1; outline: as §2
[6] = test system: Human alphaherpesvirus 1; test: Minimum inhibitory concentration (MIC50) in Herpes simplex virus type-1 (HSV-1) using 377 strain. Experiment 1; outline: as §2
[7] = test system: Human alphaherpesvirus 2; test: Antiviral activity against herpes simplex virus(2) strain MS expressed as virus rating. Experiment 1; outline: as §1
[8] = test system: Human alphaherpesvirus 2; test: Minimum inhibitory concentration (MIC50) in Herpes simplex virus type-2 (HSV-2) using MS strain. Experiment 2; outline: as §2
[9] = test system: Human alphaherpesvirus 1; test: Minimum inhibitory concentration (MIC50) in Herpes simplex virus type-1 (HSV-1) using 377 strain. Experiment 2; outline: as §2
[10] = test system: Human alphaherpesvirus 1; test: Antiviral activity against herpes simplex virus(1) strain 377, expressed as virus rating. Experiment 1; outline: as §1
[11] = test system: Human alphaherpesvirus 2; test: Antiviral activity against herpes simplex virus(2) strain MS expressed as virus rating. Experiment 2; outline: as §1
[12] = test system: Human alphaherpesvirus 1; test: Antiviral activity against herpes simplex virus(1) strain 377, expressed as virus rating. Experiment 3; outline: as §1
[13] = test system: Human alphaherpesvirus 1; test: Antiviral activity against herpes simplex virus(1) strain 377, expressed as virus rating. Experiment 2; outline: as §1
[14] = test system: Human alphaherpesvirus 2; test: Antiviral activity against herpes simplex virus(2) strain MS expressed as virus rating; outline: as §1
[15] = test system: Human alphaherpesvirus 2; test: Minimum inhibitory concentration (MIC50) in Herpes simplex virus type-2 (HSV-2) using MS strain.; outline: as §2
[16] = test system: Human alphaherpesvirus 1; test: Minimum inhibitory concentration (MIC50) in Herpes simplex virus type-1 (HSV-1) using 377 strain.; outline: as §2
[17] = test system: Human alphaherpesvirus 2; test: Minimum inhibitory concentration (MIC50) in Herpes simplex virus type-2(HSV-2) using MS strain.; outline: as §2
[18] = test system: Human alphaherpesvirus 1; test: Minimum inhibitory concentration (MIC50) in Herpes simplex virus type-1(HSV-1) using 377 strain.; outline: as §2
[19] = test system: Human alphaherpesvirus 1; test: Antiviral activity against herpes simplex virus(1) strain 377, expressed as virus rating; outline: as §1
[20] = test system: Human alphaherpesvirus 1; test: Minimum inhibitory concentration (MIC50) in Herpes simplex virus type-1 (HSV-1) using 377 strain at 0.9 virus rating. Experiment 2; outline: as §2
[21] = test system: Human alphaherpesvirus 1; test: Minimum inhibitory concentration (MIC50) in Herpes simplex virus type-1 (HSV-1) using 377 strain. Experiment 2.; outline: as §2
[22] = test system: Human alphaherpesvirus 2; test: Antiviral activity against herpes simplex virus(2) strain MS expressed as virus rating.; outline: as §1

**Q.** With `O=c1[nH]c(=O)n(C2CC(CO)C(O)C2O)cc1F` (stereo not given) as the compound, how does the Virus rating [1] read?
**A.** The Virus rating was 0.

**Q.** What does the source list for `O=c1[nH]c(=O)n([C@@H]2C[C@H](CO)[C@@H](O)C2)cc1I`?
**A.** MIC50 [2]: 0.1 µg/mL (≈ 0.284 µM); Virus rating [3]: 7.4; MIC50 [4]: 0.4 µg/mL (≈ 1.14 µM); MIC50 [5]: 32 µg/mL (≈ 90.9 µM); MIC50 [6]: 0.4 µg/mL (≈ 1.14 µM); Virus rating [7]: 2.9; MIC50 [8]: 20 µg/mL (≈ 56.8 µM); MIC50 [9]: 0.3 µg/mL (≈ 0.852 µM); Virus rating [10]: 6.5; Virus rating [11]: 3.4; Virus rating [12]: 7.9; Virus rating [13]: 7.1

**Q.** For `Cc1cn([C@@H]2C[C@H](CO)[C@@H](O)C2)c(=O)[nH]c1=O`, which Virus rating [14] is on record?
**A.** The Virus rating was 3.2.

**Q.** And the MIC50 [15]?
**A.** The MIC50 was 7 µg/mL (≈ 29.1 µM).

**Q.** What about the Virus rating [1] of the same compound?
**A.** The Virus rating was 5.4.

**Q.** And the MIC50 [16]?
**A.** The MIC50 was 0.8 µg/mL (≈ 3.33 µM).

**Q.** For `Cc1cn(C2CC(CO)C(O)C2O)c(=O)[nH]c1=O` (stereo not given), which Virus rating [1] is on record?
**A.** The Virus rating was 0.

**Q.** With `CNc1cn(C2CC(CO)C(O)C2O)c(=O)[nH]c1=O` (stereo not given) as the compound, how does the Virus rating [1] read?
**A.** Its Virus rating is 0.

**Q.** For `O=c1ccn(C2CC(CO)C(O)C2O)c(=O)[nH]1` (stereo not given), which Virus rating [1] is on record?
**A.** Its Virus rating is 0.

**Q.** With `O=c1[nH]c(=O)n(C2CC(O)C(CO)C2)cc1Br` (stereo not given) as the compound, how does the Virus rating [14] read?
**A.** The Virus rating was 1.5.

**Q.** What about the MIC50 [17] of the same compound?
**A.** The MIC50 was 32 µg/mL (≈ 105 µM).

**Q.** What about the MIC50 [18] of the same compound?
**A.** The MIC50 was 0.3 µg/mL (≈ 0.983 µM).

**Q.** And the Virus rating [1]?
**A.** Its Virus rating is 6.2.

**Q.** For `O=c1[nH]c(=O)n(C2CC(CO)C(O)C2O)cc1CO` (stereo not given), which Virus rating [14] is on record?
**A.** The Virus rating was 0.

**Q.** And the Virus rating [19]?
**A.** Its Virus rating is 0.3.

**Q.** For `O=c1[nH]c(=O)n(C2CC(CO)CC2O)cc1I` (stereo not given), which Virus rating [1] is on record?
**A.** Its Virus rating is 0.

**Q.** `Cc1cn(C2CC(CO)CC2O)c(=O)[nH]c1=O` (stereo not given) was tested. Which Virus rating [1] did it give?
**A.** Its Virus rating is 0.4.

**Q.** How did the Virus rating [1] turn out when `O=c1ccn(C2CC(CO)CC2O)c(=O)[nH]1` (stereo not given) was run?
**A.** The Virus rating was 0.

**Q.** With `Nc1cn(C2CC(CO)C(O)C2O)c(=O)[nH]c1=O` (stereo not given) as the compound, how does the Virus rating [1] read?
**A.** The Virus rating was 0.

**Q.** Which Virus rating [1] does the source give for `O=c1[nH]c(=O)n(C2CC(CO)C(O)C2O)cc1I` (stereo not given) here?
**A.** Its Virus rating is 0.

**Q.** Which Virus rating [1] does the source give for `Nc1cn(C2CC(CO)CC2O)c(=O)[nH]c1=O` (stereo not given) here?
**A.** The Virus rating was 0.

**Q.** For `CNc1cn(C2CC(CO)CC2O)c(=O)[nH]c1=O` (stereo not given), which Virus rating [1] is on record?
**A.** The Virus rating was 0.

**Q.** `CC(=O)OCC1CC(n2cc(Br)c(=O)[nH]c2=O)CC1OC(C)=O` (stereo not given) was tested. Which MIC50 [20] did it give?
**A.** The MIC50 was 100 µg/mL (≈ 257 µM).

**Q.** And the MIC50 [6]?
**A.** Its MIC50 is 92 µg/mL (≈ 236 µM).

**Q.** And the Virus rating [10]?
**A.** Its Virus rating is 1.3.

**Q.** What about the Virus rating [13] of the same compound?
**A.** The Virus rating was 0.9.

**Q.** How did the Virus rating [1] turn out when `O=c1[nH]c(=O)n(C2CC(CO)CC2O)cc1Br` (stereo not given) was run?
**A.** The Virus rating was 0.

**Q.** `CC(=O)OCC1CC(n2cc(I)c(=O)[nH]c2=O)CC1OC(C)=O` (stereo not given) was tested. Which MIC50 [6] did it give?
**A.** The MIC50 was 10 µg/mL (≈ 22.9 µM).

**Q.** And the MIC50 [21]?
**A.** The MIC50 was 25 µg/mL (≈ 57.3 µM).

**Q.** What about the Virus rating [10] of the same compound?
**A.** The Virus rating was 2.4.

**Q.** What about the Virus rating [13] of the same compound?
**A.** The Virus rating was 1.6.

**Q.** Which Virus rating [22] does the source give for `CCCCNc1cn(C2CC(O)C(CO)C2)c(=O)[nH]c1=O` (stereo not given) here?
**A.** The Virus rating was 0.7.

**Q.** What about the MIC50 [15] of the same compound?
**A.** The MIC50 was 1000 µg/mL (≈ 3360 µM).

**Q.** And the Virus rating [1]?
**A.** Its Virus rating is 2.

**Q.** And the MIC50 [16]?
**A.** The MIC50 was 290 µg/mL (≈ 975 µM).

**Q.** Which Virus rating [19] does the source give for `Nc1cn(C2CC(O)C(CO)C2)c(=O)[nH]c1=O` (stereo not given) here?
**A.** Its Virus rating is 0.1.

**Q.** `CNc1cn(C2CC(O)C(CO)C2)c(=O)[nH]c1=O` (stereo not given) was tested. Which Virus rating [22] did it give?
**A.** Its Virus rating is 1.2.

**Q.** What about the MIC50 [2] of the same compound?
**A.** Its MIC50 is 25 µg/mL (≈ 97.9 µM).

**Q.** What about the MIC50 [6] of the same compound?
**A.** Its MIC50 is 10 µg/mL (≈ 39.2 µM).

**Q.** What about the MIC50 [15] of the same compound?
**A.** The MIC50 was 229 µg/mL (≈ 897 µM).

**Q.** What about the MIC50 [9] of the same compound?
**A.** Its MIC50 is 15 µg/mL (≈ 58.8 µM).

**Q.** And the Virus rating [10]?
**A.** The Virus rating was 4.2.

**Q.** What about the Virus rating [12] of the same compound?
**A.** The Virus rating was 4.5.

**Q.** And the Virus rating [13]?
**A.** Its Virus rating is 3.9.

**Q.** For `O=c1ccn(C2CC(O)C(CO)C2)c(=O)[nH]1` (stereo not given), which Virus rating [19] is on record?
**A.** The Virus rating was 0.

**Q.** `CC(=O)OCC1CC(OC(C)=O)C(n2cc(Br)c(=O)[nH]c2=O)C1` (stereo not given) was tested. Which Virus rating [19] did it give?
**A.** The Virus rating was 0.

**Q.** How did the Virus rating [1] turn out when `O=c1[nH]c(=O)n(C2CC(CO)C(O)C2O)cc1Br` (stereo not given) was run?
**A.** The Virus rating was 0.

**Q.** With `CN(C)c1cn(C2CC(O)C(CO)C2)c(=O)[nH]c1=O` (stereo not given) as the compound, how does the Virus rating [1] read?
**A.** The Virus rating was 0.

**Q.** With `O=c1[nH]c(=O)n(C2CC(CO)CC2O)cc1F` (stereo not given) as the compound, how does the Virus rating [1] read?
**A.** The Virus rating was 0.

**Q.** How did the Virus rating [14] turn out when `O=c1[nH]c(=O)n([C@H]2C[C@H](O)[C@@H](CO)O2)cc1F` [FLOXURIDINE] was run?
**A.** Its Virus rating is 0.

**Q.** What about the Virus rating [1] of the same compound?
**A.** Its Virus rating is 0.

**Q.** What does the source list for `O=c1[nH]c(=O)n([C@H]2C[C@H](O)[C@@H](CO)O2)cc1I` [IDOXURIDINE]?
**A.** Virus rating [14]: 5; MIC50 [15]: 1 µg/mL (≈ 2.82 µM); MIC50 [16]: 0.3 µg/mL (≈ 0.847 µM); Virus rating [19]: 7.4

**Q.** What does the source list for `Nc1ncnc2c1ncn2[C@@H]1O[C@H](CO)[C@@H](O)[C@@H]1O` [VIDARABINE]?
**A.** Virus rating [14]: 2.3; MIC50 [15]: 20.1 µg/mL (≈ 75.2 µM); MIC50 [16]: 9.8 µg/mL (≈ 36.7 µM); Virus rating [19]: 2.7
